Source: ChEMBL document CHEMBL4382246, “Synthesis, biological evaluation, and molecular docking investigation of 3-amidoindoles as potent tubulin polymerization inhibitors” (Eur J Med Chem, 2019)

Legend:
MCF7 = test: Cytotoxicity against human MCF7 cells after 72 hrs by MTT assay; type: functional, cell-based; conditions: MCF7, 72 h
How it was run: (§1)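 Lines kept in RPMI-1640 with 10% FBS. Cells were seeded at 2×10³ per well and allowed to attach for 24 h at 37 °C. Medium was then replaced with medium holding serial dilutions from 100 mM DMSO stocks, with 0.1% DMSO as negative control, for 72 h at 37 °C. […] IC50 was fitted from the concentration series as the mean ± SD of three independent experiments run in duplicate.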

MDA-MB-231 = test: Cytotoxicity against human MDA-MB-231 cells after 72 hrs by MTT assay; type: functional, cell-based; conditions: MDA-MB-231, 72 h; how it was run: as §1
BT-549 [1] = test: Cytotoxicity against human BT549 cells after 72 hrs by MTT assay; type: functional, cell-based; conditions: BT-549, 72 h; how it was run: as §1
T47D = test: Cytotoxicity against human T47D cells after 72 hrs by MTT assay; type: functional, cell-based; how it was run: as §1
MDA-MB-468 = test: Cytotoxicity against human MDA-MB-468 cells after 72 hrs by MTT assay; type: functional, cell-based; conditions: MDA-MB-468, 72 h; how it was run: as §1
Hs-578T = test: Cytotoxicity against human Hs578T cells after 72 hrs by MTT assay; type: functional, cell-based; how it was run: as §1
Tubulin (Sus scrofa) = Tubulin (Sus scrofa) (UniProt P02554+P02550); test: Inhibition of pig brain tubulin polymerization at 10 uM by spectrophotometric analysis relative to control
Tubulin (Sus scrofa), sequence (P02550 whole entry, looked up): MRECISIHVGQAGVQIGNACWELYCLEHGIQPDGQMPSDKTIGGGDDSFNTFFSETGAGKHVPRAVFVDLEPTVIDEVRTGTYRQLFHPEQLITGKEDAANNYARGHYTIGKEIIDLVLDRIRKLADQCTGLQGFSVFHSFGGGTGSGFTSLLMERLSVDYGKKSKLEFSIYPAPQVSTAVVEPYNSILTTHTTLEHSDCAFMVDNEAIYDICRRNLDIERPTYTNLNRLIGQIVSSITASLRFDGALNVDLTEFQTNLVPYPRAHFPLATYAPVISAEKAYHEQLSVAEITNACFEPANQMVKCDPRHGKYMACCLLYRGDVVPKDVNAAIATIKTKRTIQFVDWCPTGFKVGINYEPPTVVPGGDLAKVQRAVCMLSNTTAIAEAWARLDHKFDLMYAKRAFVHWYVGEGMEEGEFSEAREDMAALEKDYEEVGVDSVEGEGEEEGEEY
Tubulin (Sus scrofa), sequence (P02554 whole entry, looked up): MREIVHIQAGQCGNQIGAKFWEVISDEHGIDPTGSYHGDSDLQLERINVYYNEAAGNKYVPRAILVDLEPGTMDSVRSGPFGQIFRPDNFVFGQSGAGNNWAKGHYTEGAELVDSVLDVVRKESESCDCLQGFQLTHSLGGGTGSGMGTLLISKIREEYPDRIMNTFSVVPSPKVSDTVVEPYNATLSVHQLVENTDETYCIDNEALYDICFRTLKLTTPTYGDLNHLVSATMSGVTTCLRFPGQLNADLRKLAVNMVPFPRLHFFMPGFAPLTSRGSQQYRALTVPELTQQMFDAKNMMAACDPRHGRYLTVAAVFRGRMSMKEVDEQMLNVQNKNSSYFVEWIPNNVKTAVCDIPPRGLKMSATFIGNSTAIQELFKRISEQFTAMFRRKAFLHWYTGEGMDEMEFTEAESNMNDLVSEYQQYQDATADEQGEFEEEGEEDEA
How it was run: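 Tubulin polymerization inhibition was measured with compounds at a final concentration of 10 µM.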

BT-549 [2] = test: Cell cycle arrest in human BT549 cells assessed as accumulation of cells at G0/G1 phase at 8 uM after 24 hrs by propidium iodide staining-based flow cytometric analysis (reference value: 65.28%); type: functional
BT-549 [3] = test: Cell cycle arrest in human BT549 cells assessed as accumulation of cells at S phase at 8 uM after 24 hrs by propidium iodide staining-based flow cytometric analysis (reference value: 25.84%); type: functional
BT-549 [4] = test: Cell cycle arrest in human BT549 cells assessed as accumulation of cells at G2/M phase at 8 uM after 24 hrs by propidium iodide staining-based flow cytometric analysis (reference value: 8.88%); type: functional

Row | inhibition (Tubulin (Sus scrofa)) [%] | SMILES | IC50 (MCF7) [µM] | IC50 (MDA-MB-231) [µM] | IC50 (BT-549 [1]) [µM] | IC50 (T47D) [µM] | IC50 (MDA-MB-468) [µM] | IC50 (Hs-578T) [µM] | Activity (BT-549 [2]) [%] | Activity (BT-549 [3]) [%] | Activity (BT-549 [4]) [%]
1 | – | COc1cc(C(=O)Nc2c(C(=O)c3ccc(F)cc3)[nH]c3ccccc23)cc(OC)c1OC | 77.9 | 50.8 | 42.6 | 60.9 | > 100 | > 100 | – | – | –
2 | – | COc1cc(C(=O)Nc2c(C(=O)c3ccccc3)[nH]c3cc(C)ccc23)cc(OC)c1OC | 32.7 | 16.6 | 42.3 | > 100 | > 100 | 49.1 | – | – | –
3 | – | COc1cc(C(=O)Nc2c(C(=O)c3ccc(F)cc3)[nH]c3cc(Cl)ccc23)cc(OC)c1OC | 61.1 | 46.6 | 35.5 | 76.2 | > 100 | > 100 | – | – | –
4 | – | COc1cc(C(=O)Nc2c(C(=O)c3ccco3)[nH]c3cc(Cl)ccc23)cc(OC)c1OC | > 100 | > 100 | > 100 | > 100 | > 100 | > 100 | – | – | –
5 | – | COc1cc(C(=O)Nc2c(C(=O)c3ccc(-c4ccccc4)cc3)[nH]c3cc(C)ccc23)cc(OC)c1OC | > 100 | 18.2 | > 100 | > 100 | > 100 | > 100 | – | – | –
6 | – | COc1cc(C(=O)Nc2c(C(=O)c3ccc(C)cc3)[nH]c3cc(C)ccc23)cc(OC)c1OC | 69.5 | 33.4 | 69.8 | 40.2 | 75.1 | 43.7 | – | – | –
7 | – | COc1cccc(C(=O)c2[nH]c3ccccc3c2NC(=O)c2cc(OC)c(OC)c(OC)c2)c1 | > 100 | > 100 | 65.5 | 53.4 | > 100 | 9.06 | – | – | –
8 | – | COc1ccc2c(NC(=O)c3cc(OC)c(OC)c(OC)c3)c(C(=O)c3ccc(C)cc3)[nH]c2c1 | > 100 | > 100 | > 100 | > 100 | > 100 | > 100 | – | – | –
9 | 30 | COc1ccc(C(=O)c2[nH]c3cc(Cl)ccc3c2NC(=O)c2cc(OC)c(OC)c(OC)c2)cc1O | 32.6 | 22.2 | 7.48 | 9.28 | 23.2 | 4.35 | – | – | –
10 | 17 | COc1cc(C(=O)Nc2c(C(=O)c3ccc(F)cc3)[nH]c3cc(C)ccc23)cc(OC)c1OC | 8.89 | 5.17 | 8.66 | 5.72 | 6.16 | 8.95 | – | – | –
11 | – | COc1cc(C(=O)Nc2c(C(=O)c3ccc(-c4ccccc4)cc3)[nH]c3ccccc23)cc(OC)c1OC | > 100 | > 100 | > 100 | > 100 | > 100 | 22.2 | – | – | –
12 | 37 | COc1cc(C(=O)Nc2c(C(=O)c3ccc(Br)cc3)[nH]c3ccccc23)cc(OC)c1OC | 7.14 | 6.47 | 10.3 | 9.55 | 7.87 | 7.52 | – | – | –
13 | – | COc1cc(C(=O)Nc2c(C(=O)c3ccc4ccccc4c3)[nH]c3cc(C)ccc23)cc(OC)c1OC | > 100 | > 100 | 39.8 | > 100 | > 100 | 53.3 | – | – | –
14 | – | COc1cc(C(=O)Nc2c(C(=O)c3cccs3)[nH]c3ccccc23)cc(OC)c1OC | > 100 | > 100 | > 100 | > 100 | > 100 | 29.6 | – | – | –
15 | 20 | COc1ccc(C(=O)c2[nH]c3ccccc3c2NC(=O)c2cc(OC)c(OC)c(OC)c2)cc1 | 10.7 | 35 | 10.4 | 5.56 | 7.09 | > 100 | – | – | –
16 | – | COc1cc(C(=O)Nc2c(C(=O)c3cccs3)[nH]c3cc(C)ccc23)cc(OC)c1OC | > 100 | > 100 | > 100 | > 100 | > 100 | > 100 | – | – | –
17 | – | COc1cc(C(=O)Nc2c(C(=O)c3ccccc3)[nH]c3ccccc23)cc(OC)c1OC | > 100 | 17.2 | > 100 | > 100 | > 100 | > 100 | – | – | –
18 | 25 | COc1ccc(C(=O)c2[nH]c3cc(OC)ccc3c2NC(=O)c2cc(OC)c(OC)c(OC)c2)cc1 | 79.3 | 48.8 | 18.2 | 6.3 | 26.4 | 10.4 | – | – | –
19 | – | COc1ccc2c(NC(=O)c3cc(OC)c(OC)c(OC)c3)c(C(=O)c3ccccc3)[nH]c2c1 | > 100 | > 100 | > 100 | > 100 | > 100 | > 100 | – | – | –
20 | – | COc1cc(C(=O)Nc2c(C(=O)c3cccs3)[nH]c3cc(Cl)ccc23)cc(OC)c1OC | 47.5 | > 100 | 37.5 | 31.4 | 15.3 | 49.2 | – | – | –
21 | – | COc1cc(C(=O)Nc2c(C(=O)c3ccc(C)cc3)[nH]c3ccccc23)cc(OC)c1OC | 50 | 12.6 | 17.1 | 20.1 | 14.5 | 50.5 | – | – | –
22 | 47 | COc1ccc(C(=O)c2[nH]c3cc(Cl)ccc3c2NC(=O)c2cc(OC)c(OC)c(OC)c2)cc1 | 17.6 | 9.17 | 11.1 | 11.1 | 8.61 | 15.9 | – | – | –
23 | – | COc1cc(C(=O)Nc2c(C(=O)c3ccc(F)c(F)c3)[nH]c3cc(Cl)ccc23)cc(OC)c1OC | 10.1 | > 100 | 51.2 | > 100 | > 100 | 64.6 | – | – | –
24 | 41 | COc1cc(C(=O)Nc2c(C(=O)c3ccccc3)[nH]c3cc(Cl)ccc23)cc(OC)c1OC | 51.8 | 32.7 | 26.9 | 45.5 | 11 | > 100 | – | – | –
25 | – | COc1ccc(/C=C\c2cc(OC)c(OC)c(OC)c2)cc1O [COMBRETASTATIN A4] | 0.003 | 0.00317 | 0.00171 | 0.00189 | 0.00155 | 0.00136 | 8.9 | 18.2 | 72.9
26 | 15 | COc1cc(C(=O)Nc2c(C(=O)c3ccc(Cl)cc3)[nH]c3cc(C)ccc23)cc(OC)c1OC | 3.85 | 3.22 | 4.81 | 6.25 | 4.12 | 3.59 | – | – | –
27 | 25 | COc1cc(C(=O)Nc2c(C(=O)c3cccc(Br)c3)[nH]c3cc(Cl)ccc23)cc(OC)c1OC | 23 | 26.8 | 8.42 | 14.1 | 20.8 | 4.1 | – | – | –
28 | 36 | COc1cc(C(=O)Nc2c(C(=O)c3ccc(C)cc3)[nH]c3cc(Cl)ccc23)cc(OC)c1OC | 34.3 | 33.6 | 25.1 | 16.6 | 5.79 | 14.2 | – | – | –
29 | – | COc1cccc(C(=O)c2[nH]c3cc(Cl)ccc3c2NC(=O)c2cc(OC)c(OC)c(OC)c2)c1 | > 100 | > 100 | > 100 | 52.4 | > 100 | > 100 | – | – | –
